An excerpt weighted towards active compounds, which were near 4.6% of everything screened.
OX1R antag-1 = antagonists of human orexin 1 receptor (OX1R) | OX1R-expressing cells, FRET antagonist read-out | Orexin/Hypocretin receptor type 1 (Homo sapiens), O43613 | inhibition, % at 6.6 µM | 330,000 compounds, 1.8% hits | AID 485270, 2010; in the data active means inhibition mostly above about 38%, no sharp cut-off; inactive means mostly below about 40%;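 further: 0% = agonist challenge alone and 100% = reference antagonist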
GPR7 antagonist = GPR7 receptor antagonists, primary screen, cell-based, fluorescence, single concentration | Neuropeptides B/W receptor type 1 (Homo sapiens), P48145 | GPR7-expressing cells, fluorescence antagonist assay | inhibition, % at 4.4 µM | 290,000 compounds, 1.1% hits | AID 1861, 2009; in the data active means inhibition above about 16%, passing the limit was not always enough;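 further: cells stimulated with the agonist NPW; 0% = agonist with vehicle and 100% = vehicle without agonist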
Target sequence (P48145 whole entry, looked up): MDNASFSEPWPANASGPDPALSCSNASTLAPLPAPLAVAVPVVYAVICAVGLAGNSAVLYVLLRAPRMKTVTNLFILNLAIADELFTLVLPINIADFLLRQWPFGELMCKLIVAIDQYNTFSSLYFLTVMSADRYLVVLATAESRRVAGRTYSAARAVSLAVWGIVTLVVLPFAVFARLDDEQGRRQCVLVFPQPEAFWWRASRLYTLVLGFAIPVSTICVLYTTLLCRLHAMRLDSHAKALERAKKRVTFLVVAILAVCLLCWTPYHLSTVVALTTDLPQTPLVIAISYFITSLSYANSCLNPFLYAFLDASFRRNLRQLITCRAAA
CHO parental Ca = ATP-evoked calcium signal inhibitors, parental CHO, primary screen, counter-screen for OX1R antagonist project, cell-based, fluorescence, Fluo-8 calcium dye; parental CHO-K1, ATP-induced calcium, Fluo-8 fluorescence; inhibition, % at 5.6 µM; 330,000 compounds, 0.63% hits; AID 463079, 2010;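 active means inhibition above that plate's mean sample inhibition plus 3 SD, cut at about 26% in these data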;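 further: 0% = ATP-challenged DMSO wells and 100% = DMSO wells without ATP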
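Test system: parental CHO cells; detection: calcium-sensitive Fluo-8 fluorescence; evaluation: percent inhibition of calcium signal; also added: ATP as calcium-mobilizing challenge; repeats: one well per compound; control set: ATP-challenged DMSO wells low, unchallenged DMSO wells high; compound: single nominal dose of 5.6 µM per compound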
TAAR1 ag = human TAAR1 agonists, primary screen, Fluo-8 calcium fluorescence, CHO RD-HGA16 cells. AID 624467, 2012. vehicle wells 0%, saturating PEA agonist 100%. activation, % at 3 µM. 360,000 compounds, 0.99% hits. Trace amine-associated receptor 1 (Homo sapiens), Q96RJ0;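 active means activation above the mean activation of all test compounds in the run plus 3 SD, cut at about 38% in these data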
Target sequence (Q96RJ0 whole entry, looked up): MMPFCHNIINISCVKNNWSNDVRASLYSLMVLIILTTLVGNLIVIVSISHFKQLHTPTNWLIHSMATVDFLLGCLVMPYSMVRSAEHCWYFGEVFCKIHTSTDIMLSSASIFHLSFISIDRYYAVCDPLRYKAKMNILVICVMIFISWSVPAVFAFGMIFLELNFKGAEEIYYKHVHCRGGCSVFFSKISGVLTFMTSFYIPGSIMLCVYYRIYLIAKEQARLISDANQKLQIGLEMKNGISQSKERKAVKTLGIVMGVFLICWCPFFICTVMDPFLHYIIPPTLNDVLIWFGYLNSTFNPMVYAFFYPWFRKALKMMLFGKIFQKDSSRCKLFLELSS
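test system = CHO RD-HGA16 cells carrying human TAAR1 plus Gα16 | schedule = 17-24 h seeding, 75 min 37 °C dye, 30 min RT | compound dosing = 3 µM single concentration | control set = DMSO and PEA EC100 | replicates = n 1 | signal = Fluo-8 fluorescence, 5 s baseline then 140 s kinetic read | measure = percent activation vs PEA EC100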
OX1R antag-2 = OX1R (HCRTR1) antagonists, primary screen, fluorescence, CHO/OX1R cells, Fluo-8 calcium, orexin A; inhibition, % at 5 µM; 330,000 compounds, 0.43% hits; Fluo-8 calcium fluorescence; Orexin/Hypocretin receptor type 1 (Homo sapiens), O43613;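 active means inhibition above its plate's threshold, mean inhibition of all tested compounds on the plate plus 3 SD, cut at about 37% in these data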;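 further: 0% = orexin A challenge wells and 100% = SB-334867-A antagonist wells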
TAAR1 antag = human TAAR1 antagonists, primary screen, Fluo-8 calcium fluorescence, CHO RD-HGA16 cells; Trace amine-associated receptor 1 (Homo sapiens), Q96RJ0; antagonist; inhibition, % at 3 µM; 360,000 compounds, 1.5% hits; AID 624466, 2012;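 active means inhibition above a per-plate cutoff, the mean inhibition of test compounds on that plate plus 3 SD, cut at about 49% in these data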;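 further: 0% = DMSO plus EC80 beta-PEA response and 100% = DMSO alone without agonist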
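System: RD-HGA16 CHO cells with stable hTAAR1 and Gα16 | Probe or stimulus: EC80 β-phenethylamine stimulus | Dosing: 3 µM, single point | Times: Dye loading 75 min at 37 °C, then 30 min room temperature | Measured by: Fluo-8 calcium-sensitive fluorescence | Read-out basis: % inhibition of agonist calcium response | Replicates: n of 1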
nonsel antag count = nonselective antagonists in TAAR1 counter-screen cells, counter-screen for hTAAR1 antagonist project, cell-based, fluorescence, calcium | shares compounds with TAAR1 antag | counterscreen cell line, antagonist mode | inhibition, % at 3 µM | 2,400 compounds, 77% hits; in the data active means inhibition above about 22%;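 further: CHO-Ga16 host cells stimulated with ATP at an EC80 level; 0% = agonist EC80 plus vehicle and 100% = vehicle without agonist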
TAAR1 antag conf = human TAAR1 antagonists, retest of hits, confirmation, cell-based, fluorescence; shares compounds with TAAR1 antag; TAAR1-expressing cells, fluorescence antagonist read-out; inhibition, % at 3 µM; 2,400 compounds, 40% hits; AID 651785, 2012; in the data active means inhibition above about 49%;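 further: CHO-Ga16 host cells challenged with agonist PEA near its EC80; 0% = agonist at EC80 plus vehicle and 100% = vehicle with no agonist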
Ga16 nonsel ag = calcium activation in Ga16-expressing cells, counter-screen for TAAR1 antagonist project, cell-based, fluorescence; shares compounds with TAAR1 antag; agonist counterscreen; activation, % at 3 µM; 2,400 compounds, 18% hits; AID 651953, 2012; in the data active means activation above about 12%;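 further: 0% = vehicle wells and 100% = saturating stimulus response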
TAAR1 ag count = TAAR1 activation by candidate antagonists – cell-based, fluorescence, counter-screen for TAAR1 antagonist project; shares compounds with TAAR1 antag; hTAAR1 cell line, agonist mode; activation, % at 3 µM; 2,400 compounds, 2% hits; AID 651955, 2012; in the data active means activation above about 37%;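 further: CHO cells stably expressing TAAR1 with calcium dye readout; 0% = DMSO vehicle and 100% = full agonist response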
* = called active by the depositor.

`COc1ccc(Sc2ccc(-c3nc4cnccn4c3NC3CCCCC3)cc2OC)cc1` gave OX1R antag-1 5, CHO parental Ca -10, TAAR1 ag 10, OX1R antag-2 10, TAAR1 antag 58*, nonsel antag count 29*, TAAR1 antag conf 41, Ga16 nonsel ag 4 and TAAR1 ag count 4.
Screening N#Cc1ccc(-c2ccc(OCC(=O)NN=Cc3ccncc3)cc2)cc1 returned OX1R antag-1 14, CHO parental Ca -10, TAAR1 ag 14, OX1R antag-2 -7, TAAR1 antag 54*, nonsel antag count 26*, TAAR1 antag conf 53*, Ga16 nonsel ag 13* and TAAR1 ag count 14.
For C=CC[C@@H](CC(=O)N[C@@H](CO)Cc1ccccc1)C(=O)NC[C@H](OC(=O)[C@@H](CC=C)Cc1ccc(F)cc1)c1ccccc1 the results were OX1R antag-1 12, CHO parental Ca -18, TAAR1 ag 20, OX1R antag-2 7, TAAR1 antag 63*, nonsel antag count 32*, TAAR1 antag conf 54*, Ga16 nonsel ag 10 and TAAR1 ag count 11.
For CCc1ccc(NC(=O)N2CCC(c3ccccc3)C2)cc1 (stereo not given) the results were OX1R antag-1 11, GPR7 antagonist -10, CHO parental Ca -19, TAAR1 ag 0, OX1R antag-2 -7 and TAAR1 antag -12.
Cc1ccc(C)c(NC(=O)COc2cccc3c2CCN(Cc2ccccc2)C3=O)c1 was read as OX1R antag-1 6, GPR7 antagonist -9, CHO parental Ca -30, TAAR1 ag 8, OX1R antag-2 -40, TAAR1 antag 63*, nonsel antag count 27*, TAAR1 antag conf 39, Ga16 nonsel ag 5 and TAAR1 ag count 2.
`Cc1[nH]c2ccccc2c1/C=N/NC(N)=S` gave OX1R antag-1 -1, GPR7 antagonist -5, CHO parental Ca -4, TAAR1 ag 4, OX1R antag-2 -1 and TAAR1 antag -11.
Screening O=C(N/N=C/c1cccc(Oc2ccccc2)c1)c1ccc(O)cc1O returned GPR7 antagonist -12, TAAR1 ag -1 and TAAR1 antag 12.
Screening CCCCCCCCc1nc(SCC(C)=O)n[nH]1 returned OX1R antag-1 24, GPR7 antagonist 4, CHO parental Ca -14, TAAR1 ag 1, OX1R antag-2 -21 and TAAR1 antag 12.
Screening COc1ccc(C2CC(c3ccccc3)=NN2C(=O)COC(=O)CNC(=O)c2ccccc2)cc1 (stereo not given) returned OX1R antag-1 14, GPR7 antagonist -7, CHO parental Ca -26, TAAR1 ag 32, OX1R antag-2 -13, TAAR1 antag 67*, nonsel antag count 43*, TAAR1 antag conf 54*, Ga16 nonsel ag 22* and TAAR1 ag count 37.
For CC(NC(=O)c1cc2c(=O)n(C)c3ccccc3c2n1C)c1ccc2c(c1)OCCO2 (stereo not given) the results were OX1R antag-1 3, GPR7 antagonist -7, CHO parental Ca -11, TAAR1 ag 7, OX1R antag-2 -25, TAAR1 antag 59*, nonsel antag count 22*, TAAR1 antag conf 34, Ga16 nonsel ag 4 and TAAR1 ag count 3.
Cc1ccc(C)c(S(=O)(=O)N2CCN(C(=O)Cc3sc(C)nc3-c3ccc(F)cc3)CC2)c1 was read as TAAR1 ag 7, TAAR1 antag 59*, nonsel antag count 23*, TAAR1 antag conf 37, Ga16 nonsel ag 5 and TAAR1 ag count 1.
Screening CC(=O)NC(CC(=O)OCC(=O)N1CCN(S(=O)(=O)c2ccc(Cl)cc2)CC1)c1ccccc1 (stereo not given) returned OX1R antag-1 6, CHO parental Ca 0, TAAR1 ag 1, OX1R antag-2 -20 and TAAR1 antag 0.
For O=C(C[C@H]1C/C=C\CC[C@H](Cc2ccc(F)cc2)C(=O)O[C@@H](c2ccccc2)CNC1=O)N[C@@H](CO)Cc1ccccc1 the results were OX1R antag-1 10, CHO parental Ca -16, TAAR1 ag 33, OX1R antag-2 -11, TAAR1 antag 59*, nonsel antag count 35*, TAAR1 antag conf 49*, Ga16 nonsel ag 10 and TAAR1 ag count 12.
`C=CCn1c(SCC(=O)Nc2ccc3c(c2)OCO3)nnc1-c1ccccc1` gave OX1R antag-1 47, GPR7 antagonist -10, CHO parental Ca -14, TAAR1 ag 1, OX1R antag-2 -22 and TAAR1 antag -3.
For CCCOc1c(Br)cc(C(=O)OCC(=O)NC(=O)c2cccn2C)cc1OC the results were OX1R antag-1 5, CHO parental Ca -18, TAAR1 ag -2, OX1R antag-2 -12 and TAAR1 antag 2.
COc1ccc2c(c1)[nH]c1c(=O)n(/N=C/C3C(C)C=C(C)CC3C)c(=O)[nH]c12 (stereo not given) was read as OX1R antag-1 24, GPR7 antagonist -19, CHO parental Ca 0, TAAR1 ag 17, OX1R antag-2 -13, TAAR1 antag 62*, nonsel antag count 21, TAAR1 antag conf 41, Ga16 nonsel ag 7 and TAAR1 ag count 9.
For CS(=O)(=O)N1CCN(c2ccccc2NC(=S)NC(=O)c2ccco2)CC1 the results were OX1R antag-1 -2, GPR7 antagonist -5, CHO parental Ca -20, TAAR1 ag 16, OX1R antag-2 -18, TAAR1 antag 49*, nonsel antag count 29*, TAAR1 antag conf 44, Ga16 nonsel ag 9 and TAAR1 ag count 8.

Bioassay records: PubChem BioAssay, The Scripps Research Institute Molecular Screening Center
